The text below walks through data of ChEMBL document CHEMBL4513216, “Probing the Open Global Health Chemical Diversity Library for Multistage-Active Starting Points for Next-Generation Antimalarials” (ACS Infect Dis, 2020).

The nature of this data set: Toxicity liver stage against HepG2, at 10uM. Particulars: human, HepG2-A16-CD81EGFP cells; read-out: INHIBITION
Also on record: test concentration 10 uM, cell line HepG2-A16-CD81EGFP. It is filed as cell-based. Summed up: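 Uninfected HepG2-A16-CD81EGFP cells, 3 × 10^3 per well, 1536-well, plated on prespotted compound at 10 μM final, parasite-free screening media added to match infected plates; puromycin 10 μM positive, DMSO 0.5% negative; run in parallel with 48 h PbLuc assay at 37 °C, 5% CO2; viability by CellTiter-Glo luminescence, normalized to controls.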
Take `COc1ccc(NC(=O)Nc2c(O)c3ccccc3oc2=O)cc1`: the cytotoxicity at 10 µM is -9.87%.

In the case of `CCOc1nc2cnccc2n(CC(=O)NCCc2ccccc2)c1=O`, the cytotoxicity at 10 µM is -6.29%.

As for `CSCC(C)(O)CNS(=O)(=O)Cc1ccc(F)cc1` (stereo unspecified), the cytotoxicity at 10 µM was -1.12%.

With `CCCNC(=O)CSc1nnc2[nH]c(=O)cc(CC)n12`, the cytotoxicity at 10 µM was -17.3%.

`Cn1c(C(F)(F)F)nn(CCNC(=O)NCc2ccccc2)c1=O`: the cytotoxicity at 10 µM is -27.3%.

`NC(=O)CN1CCC(c2csc(Nc3cnccn3)n2)CC1`: the cytotoxicity at 10 µM is -2.19%.

For `Cc1cc(C)nc(Nc2nccnc2C2CCCN(CCO)C2)n1` (stereo unspecified), the cytotoxicity at 10 µM is -0.0399%.

For `COc1ncc(CN2C[C@@H]3C[C@@H](O)CN3C[C@@H]2Cc2ccccc2)cn1`, the cytotoxicity at 10 µM was -6.86%.

For the compound `CCC(=O)NC(Cc1cc(N(C)C)nc(C2CC2)n1)c1ccccc1` (stereo unspecified), the cytotoxicity at 10 µM stood at 0.301%.

Turning to `O[C@H]1CCN(CCCOc2ccccc2F)C[C@@]12CCCO2`, the cytotoxicity at 10 µM was determined as 1.14%.

Turning to `Cc1nc(C2CCN(C(=O)c3ccn(C)n3)CC2)c2sccn12`, the cytotoxicity at 10 µM is -4.66%.

Consider `CN(C)S(=O)(=O)N1CCCC1c1cccc(-n2ccnc2)n1` (stereo unspecified), for which the cytotoxicity at 10 µM was -3.75%.

For the compound `Cc1ncsc1CN1CC[C@](C)(O)[C@@H](Oc2cccc(F)c2)C1`, the cytotoxicity at 10 µM was -14.8%.

Regarding `Cc1ccc(O)c(CNc2cccc(CN3CCSCC3)c2)n1`, the cytotoxicity at 10 µM was -7.94%.

For `COc1ccc(-c2nc(CSC3CCCCNC3=O)co2)cc1` (stereo unspecified), the cytotoxicity at 10 µM amounted to 20.9%.

Take `CCc1ccsc1C(=O)N(C)CCc1ccncc1`: the cytotoxicity at 10 µM is -0.386%.

Turning to `CCn1cc(C(=O)NCC2(C(N)=O)CCOCC2)c2ccccc21`, the cytotoxicity at 10 µM is 0.969%.

As to `N#CCCn1cnc2c(Br)cccc2c1=O`, the cytotoxicity at 10 µM was determined as 4.65%.

Consider `CCC(C)C(=O)N(C)Cc1cc(F)ccc1N1CCC(OC)CC1` (stereo unspecified), for which the cytotoxicity at 10 µM was -5.41%.

Take `O=C1CCN(C(=O)C2(c3ccc(Br)cc3)CC2)CCN1`: the cytotoxicity at 10 µM is 1.56%.

`Cc1nn(C)c(Cl)c1C1CCCN1CC(=O)N1CCOCC1` (stereo unspecified): the cytotoxicity at 10 µM is 3.41%.

For the compound `COc1ccccc1C(CNC(=O)NCc1cc[nH]n1)N1CCCC1` (stereo unspecified), the cytotoxicity at 10 µM was -0.634%.

`CSC(C)(C)CNC(=O)NC1CCN(CC(F)F)CC1`: the cytotoxicity at 10 µM is -5.12%.

With `CCc1nnc(CN2CCC(c3nc4cc(Cl)ccc4o3)CC2)o1`, the cytotoxicity at 10 µM was -0.956%.

For `CC(CNC(=O)c1cc(Cl)ccc1F)N1CCCC1` (stereo unspecified), the cytotoxicity at 10 µM was -4.43%.

In the case of `O=C(NCCc1nnc2n1CCC2)NCC1(c2ccccc2F)CC1`, the cytotoxicity at 10 µM stood at 0.833%.

`COc1ccc(CNC(=O)NC2CCN(C)CC2)c(C(F)(F)F)c1`: the cytotoxicity at 10 µM is -12.2%.

Take `CC(C)N(C)C(=O)C1CCN(Cc2cc3c(cc2O)CCC3)CC1`: the cytotoxicity at 10 µM was 6.15%.

In the case of `CCc1nn(C)c2[nH]nc(NC(=O)c3ccccc3COC)c12`, the cytotoxicity at 10 µM is 6.16%.

Regarding `O=C(Nc1ccc(F)cc1)N(CCC(F)(F)F)C[C@H](O)CO`, the cytotoxicity at 10 µM was -7.8%.

`CC(C)CSCCCNC(=O)C1CCOC1` (stereo unspecified): the cytotoxicity at 10 µM was -5.81%.

Turning to `Cc1ccc(C)c(OCc2nnc(SCC3CCCN(C)C3)o2)c1` (stereo unspecified), the cytotoxicity at 10 µM came out at 5.24%.

Turning to `CCc1ncnc2c1CCN(S(=O)(=O)CC)CC2`, the cytotoxicity at 10 µM was -105%.

Take `Cn1cccc1C(=O)NCc1cn2c(n1)CN(S(=O)(=O)C1CC1)CC2`: the cytotoxicity at 10 µM is -114%.

For `CC(=O)N1CCC(n2nccc2-c2cnc(N3CCCC3)nc2)CC1`, the cytotoxicity at 10 µM was -0.00173%.

`C[C@@H]1CN(c2nc3c(cc2C(N)=O)CCC3)C[C@@]1(O)C1CCC1`: the cytotoxicity at 10 µM is -3.98%.

In the case of `CO[C@H]1C[C@@H](O)C12CCN(CCCOc1ccc(C(N)=O)cc1)CC2`, the cytotoxicity at 10 µM was -5.66%.

In the case of `CC1=C(CCN2C[C@H](O)[C@@H](N3CCOCC3)C2)C(C)(C)CCC1`, the cytotoxicity at 10 µM is -0.128%.

For `CC(C)=CCN1CCN(C(=O)CSc2ccccn2)[C@H]2CS(=O)(=O)C[C@H]21`, the cytotoxicity at 10 µM came out at 4.97%.

Turning to `CNc1ccc(C)cc1C(=O)N1CCCC2(CCNC2)C1` (stereo unspecified), the cytotoxicity at 10 µM was -6.63%.

With `Cn1ccnc1-c1ccc(NCCC2COc3ccccc3O2)nn1` (stereo unspecified), the cytotoxicity at 10 µM was found to be 9.56%.

`CCC(C)Nc1ccc(-c2nc(-c3cccc(OC)c3OC)no2)cn1` (stereo unspecified): the cytotoxicity at 10 µM was 24.8%.

In the case of `N#Cc1c(N)nc2c(c1-c1c[nH]nc1C1CCCCC1)CNCC2`, the cytotoxicity at 10 µM is 0.787%.

Turning to `CC(C)CCn1cc(C(C(=O)O)N2CCCN(C3CCCC3)CC2)cn1` (stereo unspecified), the cytotoxicity at 10 µM was -5.84%.

In the case of `COCCCN1CC2(CCC1=O)CCN(Cc1cc(C)no1)CC2`, the cytotoxicity at 10 µM was determined as 4.08%.

As for `Cc1c(C(=O)N2CCC3(CCC(=O)N(CCN(C)C)C3)CC2)ccn1C`, the cytotoxicity at 10 µM was -4.06%.

Consider `CS(=O)(=O)c1ccc(CN2CCCCC2c2cccc(F)c2)cc1` (stereo unspecified), for which the cytotoxicity at 10 µM is -17.4%.

As for `Cn1cc(CN2CCC(CCC(=O)Nc3ccccc3Cl)CC2)cn1`, the cytotoxicity at 10 µM is -2.98%.

For the compound `Cc1nccn1CCC1CCN(C(=O)C2CC3(CCNCC3)CN2)CC1` (stereo unspecified), the cytotoxicity at 10 µM is -1.64%.

In the case of `O=C(O)C1(Oc2ccc3ccccc3c2)CCN(c2ccncc2)CC1`, the cytotoxicity at 10 µM turned out to be 0.542%.

As to `COCC(=O)N1CCc2cccc(S(=O)(=O)N3CCOCC3)c2C1`, the cytotoxicity at 10 µM was -5.42%.

In the case of `Cc1cc(-c2cc(-c3cc(CC(=O)O)cs3)nc(N)c2C#N)oc1C`, the cytotoxicity at 10 µM is -6.25%.

For the compound `O=C(c1cncc(NCC2COc3ccccc3C2)n1)N1CCCC1` (stereo unspecified), the cytotoxicity at 10 µM was -6.53%.

With `Cc1cccc2[nH]c(C3CCN(C(=O)c4cccnn4)CC3)nc12`, the cytotoxicity at 10 µM stood at 11.2%.

As to `COC1CCCN(C2CCN(c3cccc(-c4csc(C)n4)c3)CC2)C1` (stereo unspecified), the cytotoxicity at 10 µM was found to be 0.929%.

For the compound `CC(=O)NCC(=O)N1Cc2c(-c3cccc(C)c3)nc(N)nc2C1C` (stereo unspecified), the cytotoxicity at 10 µM was 7.66%.

On to `Cc1c(Cn2c(=O)cnc3ccccc32)cnn1C`, for which the cytotoxicity at 10 µM is -0.473%.

For the compound `CSc1nccc(-c2cccc(-c3ccn(CC4COCCO4)n3)c2)n1` (stereo unspecified), the cytotoxicity at 10 µM was -7.92%.

For `c1cc(C2CCN(c3ncnc4c3CCNCC4)CC2)ccn1`, the cytotoxicity at 10 µM was found to be 8.33%.

Take `COC(=O)N1CCN(Cc2ccccc2Cl)CC1`: the cytotoxicity at 10 µM was -0.227%.

As for `CCCC1(CO)CCCN(C(=O)CCCn2nc(C)cc2C)C1` (stereo unspecified), the cytotoxicity at 10 µM was -9.53%.

Take `COCCN(Cc1cnn(C)c1)CC1CCN(C(C)C)CC1`: the cytotoxicity at 10 µM is -9%.

Consider `COCC(O)CNC(=O)c1coc(COc2ccc3sc(C)nc3c2)n1` (stereo unspecified), for which the cytotoxicity at 10 µM worked out at 10.8%.

`Cn1c(=O)c2cc(C(=O)NCCOc3ccccc3)ccc2n(C)c1=O`: the cytotoxicity at 10 µM is -4.69%.

`Cc1cc(Br)c(O)c(-c2nc(N3CCOCC3)sc2C)c1`: the cytotoxicity at 10 µM was 74.4%.

Regarding `c1ccc(-c2nnc3n2CCN(Cc2ccc4c(c2)OCCO4)C3)cc1`, the cytotoxicity at 10 µM was determined as 7.66%.

As for `O=C(CCCN1CCOC1=O)Nc1cnn(-c2ccccc2Cl)c1`, the cytotoxicity at 10 µM was -4.56%.

As to `O=C(CCc1cccc(Cl)c1Cl)N1CCOCC1c1ncon1` (stereo unspecified), the cytotoxicity at 10 µM is -2.33%.

With `CC(C)c1ncc2c(n1)CN(Cc1nc(-c3cccnc3)no1)CC2`, the cytotoxicity at 10 µM is -18.7%.

As to `COCCOc1cccc(C(=O)N2CCCC(n3ccnc3)C2)c1` (stereo unspecified), the cytotoxicity at 10 µM is -17.1%.

As for `CC(C)n1cc(CN2CCCN(C(=O)CN3CCCC3=O)CC2)cn1`, the cytotoxicity at 10 µM was -27.5%.

`Cc1cnn(CC(=O)N2CCCN(Cc3cnn(C(C)C)c3)CC2)c1`: the cytotoxicity at 10 µM is -12.3%.

As to `CC(NC(=O)CCCc1nc(C(C)(C)C)no1)c1ccccn1` (stereo unspecified), the cytotoxicity at 10 µM is -5.81%.

`CCOc1ccccc1OC1CCN(C(=O)c2c[nH]nn2)CC1`: the cytotoxicity at 10 µM was -2.48%.

For `COc1ccc2c(c1)CCN2Cc1nc2c(cnn2C)c(=O)[nH]1`, the cytotoxicity at 10 µM was -10.3%.

In the case of `CN(Cc1ccsc1)C(=O)Nc1ccc(N(C)C)nc1`, the cytotoxicity at 10 µM is -3.08%.

As for `CCCc1n[nH]c(C2CN(C(=O)c3cc4c(s3)CCC4)CCO2)n1` (stereo unspecified), the cytotoxicity at 10 µM is -10.1%.

Regarding `CN1CCOC(CNCc2coc(-c3ccc(Cl)cc3)n2)C1` (stereo unspecified), the cytotoxicity at 10 µM was -9.99%.

For the compound `CCN(CC)C(CNC(=O)c1c(C)noc1C(C)C)c1ccsc1` (stereo unspecified), the cytotoxicity at 10 µM was -12.2%.

Turning to `Fc1ccc(-c2nc(CN3CCCC3Cn3cncn3)co2)cc1F` (stereo unspecified), the cytotoxicity at 10 µM was -5.58%.

In the case of `Cc1cc(C)n(C2CN(CC(O)c3cc(F)ccc3F)C2)n1` (stereo unspecified), the cytotoxicity at 10 µM is -15.1%.

As for `CC(C)c1nc(CN(C)C2CCN(CCS(C)(=O)=O)C2)no1` (stereo unspecified), the cytotoxicity at 10 µM was -13.4%.

As to `NC(=O)CN1CCCN(C(=O)Cc2cccc(C(F)(F)F)c2)CC1`, the cytotoxicity at 10 µM was -3.05%.

`CNc1snc(C)c1C(=O)N1CCCC(n2ccnc2)C1` (stereo unspecified): the cytotoxicity at 10 µM is -13.8%.

For the compound `CC(C)c1nc(C2CCCN2Cc2cc(=O)n(C)c(=O)n2C)no1` (stereo unspecified), the cytotoxicity at 10 µM is -10.7%.

On to `c1nc(N2CCOC(Cn3cncn3)C2)c2cc[nH]c2n1` (stereo unspecified), for which the cytotoxicity at 10 µM was -7.97%.

For `Cc1ccc(CC(=O)N2CCCC2Cn2nc(C)cc2C)cn1` (stereo unspecified), the cytotoxicity at 10 µM was -9.24%.

For the compound `CC(Cn1cccn1)NCc1csc(COc2ccc(F)cc2)n1` (stereo unspecified), the cytotoxicity at 10 µM is 5.84%.

Consider `CN(C)S(=O)(=O)c1ccc(CN2CCCC2c2ccccc2)o1` (stereo unspecified), for which the cytotoxicity at 10 µM was -5.72%.

Regarding `Cc1nc(CN2CCN(Cc3nccn3C)CC2)no1`, the cytotoxicity at 10 µM is 3.44%.

Regarding `Cc1cc(NC(=O)CN2CCOC(Cn3cccn3)C2)n(C)n1` (stereo unspecified), the cytotoxicity at 10 µM is 5.56%.

`CN(C)C(=O)[C@H]1C[C@@H]2CCN(Cc3ccoc3)C[C@@H]2O1`: the cytotoxicity at 10 µM was -99.7%.

Take `CCCN1CC[C@@H]2[C@@H](CO[C@H]2CNC(=O)c2nccn2C)C1`: the cytotoxicity at 10 µM is -111%.

With `COc1c(CNCCNC(=O)c2cccc(C)c2)c(C)nn1C`, the cytotoxicity at 10 µM is -6.64%.

Consider `CCc1ccc(CN2CCC3(CC2)CNC(=O)CO3)o1`, for which the cytotoxicity at 10 µM was -16.5%.

Regarding `O=c1cc(CN2C[C@@H]3CC[C@H]2CN(Cc2ccccc2)C3)[nH]c(=O)[nH]1`, the cytotoxicity at 10 µM worked out at 8.89%.
